# Test results: ChEMBL document CHEMBL3120102, “Structure-based design, synthesis and biological evaluation of novel anthra[1,2-d]imidazole-6,11-dione homologues as potential antitumor agents” (2013)
# Assays:
# Type in all cases: functional
# MDA-MB-231 = experiment: Cytotoxicity against human MDA-MB-231 cells assessed as growth inhibition after 48 hrs by SRB assay
# How it was run: (§1)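 NCI 60-cell-line screen, five-dose stage: each cell line exposed for 48 h to five concentrations spanning five log steps; cellular protein measured by sulforhodamine B colorimetry. A time-zero cell control and plates without drug are used to derive GI50, TGI and LC50 from log-concentration dose-response curves.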
# NCI-H460 = experiment: Cytotoxicity against human NCI-H460 cells assessed as growth inhibition after 48 hrs by SRB assay; how it was run: as §1
# NCI-H226 = experiment: Cytotoxicity against human NCI-H226 cells assessed as growth inhibition after 48 hrs by SRB assay; how it was run: as §1
# SK-MEL-28 = experiment: Cytotoxicity against human SK-MEL-28 cells assessed as growth inhibition after 48 hrs by SRB assay; how it was run: as §1
# LOX IMVI = experiment: Cytotoxicity against human LOXIMVI cells assessed as growth inhibition after 48 hrs by SRB assay
# How it was run: (§2)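 NCI 60-cell-line five-dose screen at […]. Drug exposure was 48 h, followed by sulforhodamine B protein staining. GI50, TGI and LC50 were calculated against a time-zero control and untreated plates, with dose–response curves plotted from log10 concentration.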
# HOP-62 = experiment: Cytotoxicity against human HOP62 cells assessed as growth inhibition after 48 hrs by SRB assay; how it was run: as §2
# SK-MEL-5 = experiment: Cytotoxicity against human SK-MEL-5 cells assessed as growth inhibition after 48 hrs by SRB assay; how it was run: as §1
# HT-29 = experiment: Cytotoxicity against human HT-29 cells assessed as growth inhibition after 48 hrs by SRB assay; how it was run: as §2
# M14 = experiment: Cytotoxicity against human M14 cells assessed as growth inhibition after 48 hrs by SRB assay; how it was run: as §2
# [1] = (§3) Cytotoxicity against human Hs578T cells assessed as growth inhibition after 48 hrs by SRB assay; conditions: Hs-578T; how it was run: as §2
# Hs-578T = experiment: as §3; how it was run: as §2
# TK-10 = experiment: Cytotoxicity against human TK10 cells assessed as growth inhibition after 48 hrs by SRB assay
# How it was run: (§4)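 NCI 60-cell-line screen, two stages. Five-dose testing at […]. Cellular protein measured by sulforhodamine B colorimetry after 48 h drug exposure. A time-zero control and drug-free plates are used to derive GI50, TGI and LC50 from dose-response curves plotted as log10 concentration per cell line.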
# SR = experiment: Cytotoxicity against human SR cells assessed as growth inhibition after 48 hrs by SRB assay; how it was run: as §4
# IGROV-1 = experiment: Cytotoxicity against human IGROV1 cells assessed as growth inhibition after 48 hrs by SRB assay; how it was run: as §2
# KM12 = experiment: Cytotoxicity against human KM12 cells assessed as growth inhibition after 48 hrs by SRB assay; how it was run: as §2
# SW-620 = experiment: Cytotoxicity against human SW620 cells assessed as growth inhibition after 48 hrs by SRB assay; how it was run: as §4
# COLO 205 = experiment: Cytotoxicity against human COLO205 cells assessed as growth inhibition after 48 hrs by SRB assay; how it was run: as §2
# CCRF-CEM = experiment: Cytotoxicity against human CCRF-CEM cells assessed as growth inhibition after 48 hrs by SRB assay; how it was run: as §2
# CAKI-1 = experiment: Cytotoxicity against human CAKI-1 cells assessed as cell growth at 10 uM after 48 hrs by SRB assay; conditions: CAKI-1, 48 h, read-out: Activity
# OVCAR-3 = experiment: Cytotoxicity against human OVCAR3 cells assessed as cell growth at 10 uM after 48 hrs by SRB assay; conditions: OVCAR-3, 48 h, read-out: Activity
# How it was run: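 First stage of the NCI 60 human tumour cell line screen: a single dose is tested against every line. Cell growth is read as cellular protein by sulforhodamine B colorimetry after 48 h of drug exposure, with reference to a time-zero control and to untreated plates.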
# [2] = (§5) Cytotoxicity against human NCI-ADR-RES cells assessed as growth inhibition after 48 hrs by SRB assay; how it was run: as §1
# NCI/ADR-RES = experiment: as §5; how it was run: as §1
# MCF7 = experiment: Cytotoxicity against human MCF7 cells assessed as growth inhibition after 48 hrs by SRB assay; how it was run: as §1
# U-251 = experiment: Cytotoxicity against human U251 cells assessed as growth inhibition after 48 hrs by SRB assay; how it was run: as §4
# RPMI-8226 = experiment: Cytotoxicity against human RPMI8226 cells assessed as growth inhibition after 48 hrs by SRB assay; how it was run: as §1
# OVCAR-4 = experiment: (§6) Cytotoxicity against human OVCAR4 cells assessed as growth inhibition after 48 hrs by SRB assay; how it was run: as §1
# [3] = as §6; conditions: OVCAR-4, 48 h; how it was run: as §1
# SN12C = experiment: Cytotoxicity against human SN12C cells assessed as growth inhibition after 48 hrs by SRB assay; how it was run: as §4
# ACHN = experiment: Cytotoxicity against human ACHN cells assessed as growth inhibition after 48 hrs by SRB assay; how it was run: as §2
# [4] = read-out: LC50 (the source's name)
smiles,measurement,setting,value
CN(C)CCCSc1nc2ccc3c(c2[nH]1)C(=O)c1ccccc1C3=O,growth inhibition (GI),MDA-MB-231,Dose-dependent effect
same,GI50,"MDA-MB-231; MDA-MB-231, 48 h",4.96 µM
same,TGI,"MDA-MB-231; MDA-MB-231, 48 h",19.3 µM
same,growth inhibition (GI),NCI-H460,Dose-dependent effect
same,TGI,"NCI-H460; NCI-H460, 48 h",12.8 µM
same,growth inhibition (GI),NCI-H226,Dose-dependent effect
same,TGI,"NCI-H226; NCI-H226, 48 h",22.1 µM
same,growth inhibition (GI),SK-MEL-28,Dose-dependent effect
same,GI50,"SK-MEL-28; SK-MEL-28, 48 h",13.5 µM
same,TGI,"SK-MEL-28; SK-MEL-28, 48 h",26.3 µM
same,GI50,LOX IMVI,1.36 µM
same,TGI,LOX IMVI,3 µM
same,growth inhibition (GI),LOX IMVI,Dose-dependent effect
same,growth inhibition (GI),HOP-62,Dose-dependent effect
same,GI50,"HOP-62; HOP-62, 48 h",5.9 µM
same,TGI,"HOP-62; HOP-62, 48 h",21.2 µM
same,growth inhibition (GI),SK-MEL-5,Dose-dependent effect
same,GI50,"SK-MEL-5; SK-MEL-5, 48 h",11.1 µM
same,TGI,"SK-MEL-5; SK-MEL-5, 48 h",23.1 µM
same,growth inhibition (GI),HT-29,Dose-dependent effect
same,GI50,"HT-29; HT-29, 48 h",1.04 µM
same,TGI,"HT-29; HT-29, 48 h",2.61 µM
same,CC50,"HT-29; HT-29, 48 h, read-out: LC50 (the source's name)",6.53 µM
same,growth inhibition (GI),M14,Dose-dependent effect
same,GI50,"M14; M14, 48 h",7.05 µM
same,TGI,"M14; M14, 48 h",20.7 µM
same,GI50,[1],4.84 µM
same,TGI,[1],22.9 µM
same,CC50,[1]; [4],65 µM
same,growth inhibition (GI),Hs-578T,Dose-dependent effect
same,growth inhibition (GI),TK-10,Dose-dependent effect
same,GI50,"TK-10; TK-10, 48 h",1.37 µM
same,TGI,"TK-10; TK-10, 48 h",13.5 µM
same,GI50,SR,0.43 µM
same,TGI,SR,3.47 µM
same,growth inhibition (GI),SR,Dose-dependent effect
same,growth inhibition (GI),IGROV-1,Dose-dependent effect
same,GI50,"IGROV-1; IGROV-1, 48 h",0.329 µM
same,TGI,"IGROV-1; IGROV-1, 48 h",12.8 µM
same,growth inhibition (GI),KM12,Dose-dependent effect
same,GI50,"KM12; KM12, 48 h",1.96 µM
same,TGI,"KM12; KM12, 48 h",7.24 µM
same,CC50,"KM12; KM12, 48 h, read-out: LC50 (the source's name)",27.4 µM
same,growth inhibition (GI),SW-620,Dose-dependent effect
same,GI50,"SW-620; SW-620, 48 h",1.99 µM
same,TGI,"SW-620; SW-620, 48 h",6.29 µM
same,growth inhibition (GI),COLO 205,Dose-dependent effect
same,GI50,"COLO 205; COLO 205, 48 h",3.41 µM
same,TGI,"COLO 205; COLO 205, 48 h",17.1 µM
same,GI50,CCRF-CEM,1.29 µM
same,TGI,CCRF-CEM,4.36 µM
same,growth inhibition (GI),CCRF-CEM,Dose-dependent effect
same,growth at 10 µM,CAKI-1,-14.9%
same,growth at 10 µM,OVCAR-3,59.3%
same,GI50,[2],5.11 µM
same,TGI,[2],21.5 µM
same,growth inhibition (GI),NCI/ADR-RES,Dose-dependent effect
same,growth inhibition (GI),MCF7,Dose-dependent effect
same,GI50,"MCF7; MCF7, 48 h",0.202 µM
same,TGI,"MCF7; MCF7, 48 h",4.21 µM
same,growth inhibition (GI),U-251,Dose-dependent effect
same,GI50,"U-251; U-251, 48 h",10.1 µM
same,TGI,"U-251; U-251, 48 h",22 µM
same,CC50,"U-251; U-251, 48 h, read-out: LC50 (the source's name)",48 µM
same,growth inhibition (GI),RPMI-8226,Dose-dependent effect
same,GI50,"RPMI-8226; RPMI-8226, 48 h",1.25 µM
same,TGI,"RPMI-8226; RPMI-8226, 48 h",4.62 µM
same,growth inhibition (GI),OVCAR-4,Dose-dependent effect
same,GI50,[3],0.031 µM
same,TGI,[3],5.04 µM
same,GI50,SN12C,3.26 µM
same,TGI,SN12C,16.5 µM
same,growth inhibition (GI),SN12C,Dose-dependent effect
same,CC50,SN12C; [4],40.6 µM
same,GI50,ACHN,1.74 µM
same,TGI,ACHN,15 µM
same,growth inhibition (GI),ACHN,Dose-dependent effect
same,CC50,ACHN; [4],38.7 µM
